Measured values pooled from the literature.
Lines come from different studies, so protocols differ.
Target: Tyrosine-protein kinase Srms (SRMS, Homo sapiens, UniProt Q9H3Y6)

CNC(=O)c1cc2c(Oc3ccc(NC(=O)C4(C(=O)Nc5ccc(F)cc5)CC4)cc3)ccnc2cc1OC — inhibition (enzyme activity, inhibitor, radiometric; 1 µM): 97%
COc1cc2ncnc(Nc3ccc(Oc4ccccc4)c(C)c3C)c2cc1OC — inhibition (enzyme activity, inhibitor; 1 µM): 24%
O=C(Nc1cnn(-c2csc(C(=O)NC3COC3)c2)c1)Nc1ccccc1Cl — remaining activity (enzyme activity, inhibitor; 5 µM): 99.8%
CC(C)(C)c1nc(-c2cccc(NS(=O)(=O)c3c(F)cccc3F)c2F)c(-c2ccnc(N)n2)s1 — remaining activity (enzyme activity, inhibitor, radiometric; 1 µM): 10%
C[C@H](c1ccnc(Nc2nc3ccc(-c4cc(N(C)C)ncn4)cc3[nH]2)c1)N1CCN(C(=O)CC(F)(F)F)CC1 — remaining binding (cell-free assay, competition with immobilised ligand; 0.1 µM): 97%
N#CCCc1ccc2c(c1)-c1[nH]c3ccc([N+](=O)[O-])cc3c1CC(=O)N2 — remaining signal (cell-free assay; 0.5 µM): 78.6%
CC(C)(O)[C@H]1CC[C@H](Nc2ccc3ncc(-c4cccc(C(F)(F)F)c4)n3n2)CC1 — remaining activity (enzyme activity, inhibitor; 1 µM): 96.5%
CNCc1ccccc1-c1csc([C@H](C)Nc2nc(C)nc3cc(OC)c(OC)cc23)c1 — remaining binding (cell-free assay, competition with immobilised ligand; 1 µM): 88%
Cc1ccc(C(=O)Nc2ccc(CN3CCN(C)CC3)c(C(F)(F)F)c2)cc1C#Cc1cnc2cccnn12 — remaining activity (enzyme activity, inhibitor; 23.5 nM): 40%
CN1CC(Oc2cnc(C#N)cc2-c2ccn3nc(NC(=O)C4CC4)cc3c2)C1 — inhibition (enzyme activity, inhibitor; 1 µM): 4%
C[S+]([O-])c1ccc(-c2nc(-c3ccncc3)c(-c3ccc(F)cc3)[nH]2)cc1 (stereo not shown) — remaining signal (cell-free assay; 0.5 µM): 102%
Cc1ccc(C(=O)NCc2ccsc2)cc1C#Cc1cn(C(C)C)c2ncnc(N)c12 — activity vs control (enzyme activity, inhibitor; 1 µM): 31%
C[C@H](c1ccc(F)cc1)N(Cc1cccc(C(=O)O)c1)C(=O)c1cnc2ccccc2c1 — remaining binding (cell-free assay, competition with immobilised ligand; 1 µM): 100%
